Screening results deposited in PubChem BioAssay by The Scripps Research Institute Molecular Screening Center.
Hits are enriched below; roughly 3.3% of the tested compounds scored in any of these assays.
mABHD4 FP: inhibitors of mouse ABHD4; Q8VD66; purified mABHD4, FP-Rh probe fluorescence polarization; inhibition, % at 8.92 µM; hit rate 0.54% among 370,000; AID 720543;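 active = inhibition exceeding the mean over every tested compound plus 3 SD, cut at about 30% in these data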;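 note: 0% = plate median of compound wells and 100% = S159A mutant with DMSO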
Target sequence (Q8VD66 whole entry, looked up): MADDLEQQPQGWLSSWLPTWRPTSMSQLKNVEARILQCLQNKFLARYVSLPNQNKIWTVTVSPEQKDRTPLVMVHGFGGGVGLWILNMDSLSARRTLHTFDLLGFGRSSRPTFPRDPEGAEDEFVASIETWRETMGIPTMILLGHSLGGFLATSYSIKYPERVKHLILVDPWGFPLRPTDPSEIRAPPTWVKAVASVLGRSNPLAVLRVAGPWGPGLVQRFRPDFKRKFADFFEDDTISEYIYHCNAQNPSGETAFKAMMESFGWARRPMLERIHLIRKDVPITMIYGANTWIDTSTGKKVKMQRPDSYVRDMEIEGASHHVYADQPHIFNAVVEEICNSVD
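System: mouse ABHD4 enzyme, wild type / Medium: HEPES pH 7.0, NaCl, Pluronic buffer / Reagent: FP-Rh activity-based fluorescent probe / Control set: S159A mutant high control, sample median low control / Detection: fluorescence polarization with parallel and perpendicular emission, 525/598 nm / Schedule: 45 min + 60 min at 25 °C / Compound dosing: 8.92 µM, single dose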
rCAG RNA binder: binds r(CAG) RNA repeats. hit rate 1.3% among 370,000. inhibition, % at 3 µM. r(CAG) RNA repeat, TO-PRO-1 dye displacement fluorescence;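 active = inhibition above the plate cutoff, the mean of all test compounds on that plate plus 3 SD, cut at about 35% in these data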;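 note: 0% = DMSO alone and 100% = 100 µM mitoxantrone as full dye displacement; higher means more dye released from RNA so lower well fluorescence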
SIAE inh: blocks human sialic acid acetylesterase | Q9HAT2 | SIAE FP-Rh probe binding, fluorescence polarization | inhibition, % at 9.66 µM | hit rate 0.69% among 370,000;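 active = inhibition above a cutoff: mean of compounds within the control limits plus 3 SD of those, cut at about 17% in these data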;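 note: 0% = plate median of compound wells and 100% = probe without SIAE protein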
PRMT1 inh: PRMT1 (human) inhibition, primary screen | Q99873 | recombinant PRMT1, activity-based probe fluorescence polarization | inhibition, % at 2.79 µM | hit rate 1.3% among 370,000 | AID 652257;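 active = inhibition above about 21% made by adding two undisclosed values, limit read from the data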
TCR-CD3 inh: blocks the human TCR-CD3 interaction; inhibition, % at 9.4 µM; AID 651800; hit rate 0.37% among 360,000; TAMRA-labeled TCR probe fluorescence, biochemical;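 note: recombinant mutant TCR 2C K166C tagged with TAMRA read by polarization; 0% = receptor in buffer alone and 100% = receptor with positive control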
BSA TAMRA ctr: BSA probe counter-screen for TCR-CD3 inhibitors; shares compounds with TCR-CD3 inh; AID 652035; TAMRA-labeled BSA probe fluorescence counterscreen; hit rate 10% among 1,200; inhibition, % at 9.4 µM; in the data active = inhibition above about 23%;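 note: 0% = buffer low control and 100% = reference high control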
TCR-CD3 conf: confirmation of human TCR-CD3 interaction inhibitors | hit rate 48% among 1,200 | AID 652036 | inhibition, % at 9.4 µM | TAMRA-labeled TCR probe fluorescence binding assay | shares compounds with TCR-CD3 inh
An asterisk follows results filed as active; / = not tested or not shown. Cut-off read from the data, not from the text of the source, unless noted: active = inhibition above about 19%; inactive = the rest.

SMILES	mABHD4 FP	rCAG RNA binder	SIAE inh	PRMT1 inh	TCR-CD3 inh	others
CC(=O)N1c2ccccc2C(c2ccccc2)=NCC1C(=O)NC1CCCCC1 (configuration not stated)	-2	-1	-5	5	/
O=C(N/N=C/c1c(O)n(CCc2ccccc2)c(=O)[nH]c1=O)c1ccccc1	9	7	-1	-2	37*	BSA TAMRA ctr=-6;TCR-CD3 conf=6
CCCCCCn1c(=O)c(C(=O)Nc2ncccc2O)c(O)c2ccccc21	6	1	3	3	26*	BSA TAMRA ctr=-3;TCR-CD3 conf=22*
O=C(O)CNC1c2ccccc2CSc2ccccc21 (configuration not stated)	3	3	-1	21*	-1
CCN(CC)P(=S)(c1c(C)nc2ccccn12)c1c(C)nc2ccccn12	6	-8	9	24*	-5
O=c1[nH]c(=O)n(CCC2=CCCCC2)c(O)c1/C=N/Nc1ccccc1	7	16	5	22*	-2
CN1C(=O)NC(=O)/C(=C/c2ccc([N+](=O)[O-])o2)C1=O	-5	21	4	24*	20*	BSA TAMRA ctr=-6;TCR-CD3 conf=7
COc1ccc2nc(-c3ccc(CN4CCC(n5c(=O)[nH]c6cc(Cl)ccc65)CC4)cc3)c(-c3ccccc3)nc2c1	-18	14	-13	0	7
COc1ccc2c3c([nH]c2c1)C(C)NCC3 (configuration not stated)	10	14	6	-3	25*
Nc1ccc(CCN2CCN(c3cccc(C(F)(F)F)c3)CC2)cc1	-3	0	4	-8	44*	BSA TAMRA ctr=-4;TCR-CD3 conf=0
CCN(CC)c1ccc(/C=C2\C(=O)NC(=O)N(Cc3ccco3)C2=O)cc1	-65	24	-84	22*	-78
COc1ccc(-n2c(O)c(C=NCCN3CCN(C(C)=O)CC3)c(=O)[nH]c2=S)cc1	-3	-1	-3	-1	-5
S=C(NCCc1ccccc1)N1Cc2cc(-c3ccccc3)ccc2-n2nncc2C1	-49	8	-24	-1	22*	BSA TAMRA ctr=10;TCR-CD3 conf=7
CC(=O)N(C)CC#CCN1CCC(O)CC1	9	-2	-2	-1	0
CCCCn1c(O)c(/C=N/NC(=O)c2ccncc2)c(=O)[nH]c1=O	7	6	1	-2	11
N#CC(C#N)=C(N)c1cccnc1	-1	1	0	1	0
Cn1c(O)c(C=Nc2cccc(C(F)(F)F)c2)c(=O)n(C)c1=O	-5	-3	-4	22*	3
CN1C(=O)N(C)C(=O)C2(Sc3ccccc3C2=O)C1=O	15	-1	6	27*	6
CCN(CC)C(=O)c1ccc2c(c1)C1C=CCC1C(C(=O)O)N2 (configuration not stated)	54*	46*	17	49*	24*
CCOC(=O)[C@]12Cc3c(cc(OC)c(OC)c3OC)[C@H]1N(C(C)C)C(=O)c1cc(OC)ccc12	0	-1	3	-3	8
CCOC(=O)COc1ccc(/C=C2\C(=O)NC(=S)N(c3ccc(OC)cc3)C2=O)cc1OC	8	24	-3	23*	-4
c1ccc(Cn2nnnc2C2CN=C(c3ccccc3)c3ccccc3N2)cc1 (configuration not stated)	-4	5	-1	2	/
O=C(NC1CN2CCC1CC2)c1ccc(-c2ccc([N+](=O)[O-])cc2)o1 (configuration not stated)	5	10	15	19	-4
COc1cc(C2(C#N)CCN(C)CC2)cc(OC)c1OC	0	0	6	-10	-3
COc1ccc(N2C(=O)/C(=C/c3ccc(C)o3)C(=O)NC2=S)c(OC)c1	12	44*	5	18	17
SMILES	mABHD4 FP	rCAG RNA binder	SIAE inh	PRMT1 inh	TCR-CD3 inh	others
CC(C)(C)OC(=O)c1c(N)n(Cc2ccco2)c2nc3ccccc3nc12	3	16	-9	21*	-5
Fc1cccc(-c2ccc3c(c2)CN(C(=S)NCCc2ccccc2)Cc2cnnn2-3)c1	-8	13	-43	1	0
Cc1ccc2nc(-c3ccc(CN4CCC(n5c(=O)[nH]c6cc(Cl)ccc65)CC4)cc3)c(-c3ccccc3)nc2c1	-6	15	-22	4	6
C[C@H]1CN([C@@H](C)CO)C(=O)CCCn2cc(nn2)CO[C@@H]1CN(C)C(=O)Oc1cccc2ccccc12	-2	2	-1	-1	6
COc1ccc2c(c1OC)C(=O)OC2c1c(O)n(C2CCCCC2)c(=O)[nH]c1=O (configuration not stated)	-6	11	4	23*	-7
C#C[C@]1(O)CC[C@H]2[C@@H]3CCC4=CC(=O)CC[C@]4(C)[C@H]3CC[C@@]21C	-3	0	8	-2	20*	BSA TAMRA ctr=0;TCR-CD3 conf=0
CCOC(=O)N(c1ccccc1)P1(=S)OCCO1	11	22	-1	14	-8
CCN1C(=O)NC(=O)/C(=C\c2ccc(N3CCOCC3)cc2OC)C1=O	2	-2	-78	21*	-22
CCCCn1c(=O)c(C=Nc2ccc(Cl)cc2)c(O)n(Cc2ccco2)c1=O	0	10	-38	5	4
C[C@@H]1CNCCN1c1ccc(N2CC[C@@H](O)C2)c(C#N)c1	2	3	7	-5	0
C=CCn1c(O)c(/C=N/N2CCCCC2)c(=O)[nH]c1=O	4	-4	0	2	-3
COC(=O)C1=C(c2c(C)noc2C)C[C@@H]2CC[C@H]1N2C(=O)NCCCOC(C)C	-3	-5	31*	-1	2
OC1/C(=C/c2ccccc2C(F)(F)F)N2CCC1CC2 (configuration not stated)	-3	-4	2	-2	2
O=c1[nH]c(=O)n(C2CCCCCC2)c(O)c1C=NCc1cccnc1	-2	-3	-2	2	-5
CCOP(=S)(OCC)Oc1nc(Cl)c(Cl)cc1Cl	3	-1	10	2	9
Cc1ccc(N2C(=O)NC(=O)/C(=C/C=C/c3ccco3)C2=O)cc1	-8	29	-26	24*	-4
Cc1ccccc1-n1c(C)nc2ccsc2c1=O	1	0	4	5	-3
CN1CCC(c2c[nH]c3ccccc23)C1 (configuration not stated)	3	3	-5	-2	23*	BSA TAMRA ctr=1;TCR-CD3 conf=3
CCC1(c2ccccc2)C(=O)N(C)C(=O)N(C)C1=O	3	-2	3	1	-11
Cc1nc2ccccc2c(=O)n1/N=C/c1cc(Br)cc(Br)c1O	9	9	2	0	46*	BSA TAMRA ctr=-12;TCR-CD3 conf=47*
